According to publication PMC2652879 (Clinical cancer research : an official journal of the …, 2008):

What was measured:
[1] = Plasma pharmacokinetics of AG014447; assay type: in vivo, human; settings: for effect of TMZ on pharmacokinetics (interaction): after a single dose or multiple doses
SW620 tumours = settings: most efficacious dose of AG014699 combined with TMZ; animals bearing SW620 tumours; cited from earlier work
PARP [2] = target: T1, PARP (Homo sapiens, UniProt P09874); assay: PARP activity immunoassay ex vivo in peripheral blood lymphocytes
T1 sequence (P09874 whole entry, the tested form may be a part): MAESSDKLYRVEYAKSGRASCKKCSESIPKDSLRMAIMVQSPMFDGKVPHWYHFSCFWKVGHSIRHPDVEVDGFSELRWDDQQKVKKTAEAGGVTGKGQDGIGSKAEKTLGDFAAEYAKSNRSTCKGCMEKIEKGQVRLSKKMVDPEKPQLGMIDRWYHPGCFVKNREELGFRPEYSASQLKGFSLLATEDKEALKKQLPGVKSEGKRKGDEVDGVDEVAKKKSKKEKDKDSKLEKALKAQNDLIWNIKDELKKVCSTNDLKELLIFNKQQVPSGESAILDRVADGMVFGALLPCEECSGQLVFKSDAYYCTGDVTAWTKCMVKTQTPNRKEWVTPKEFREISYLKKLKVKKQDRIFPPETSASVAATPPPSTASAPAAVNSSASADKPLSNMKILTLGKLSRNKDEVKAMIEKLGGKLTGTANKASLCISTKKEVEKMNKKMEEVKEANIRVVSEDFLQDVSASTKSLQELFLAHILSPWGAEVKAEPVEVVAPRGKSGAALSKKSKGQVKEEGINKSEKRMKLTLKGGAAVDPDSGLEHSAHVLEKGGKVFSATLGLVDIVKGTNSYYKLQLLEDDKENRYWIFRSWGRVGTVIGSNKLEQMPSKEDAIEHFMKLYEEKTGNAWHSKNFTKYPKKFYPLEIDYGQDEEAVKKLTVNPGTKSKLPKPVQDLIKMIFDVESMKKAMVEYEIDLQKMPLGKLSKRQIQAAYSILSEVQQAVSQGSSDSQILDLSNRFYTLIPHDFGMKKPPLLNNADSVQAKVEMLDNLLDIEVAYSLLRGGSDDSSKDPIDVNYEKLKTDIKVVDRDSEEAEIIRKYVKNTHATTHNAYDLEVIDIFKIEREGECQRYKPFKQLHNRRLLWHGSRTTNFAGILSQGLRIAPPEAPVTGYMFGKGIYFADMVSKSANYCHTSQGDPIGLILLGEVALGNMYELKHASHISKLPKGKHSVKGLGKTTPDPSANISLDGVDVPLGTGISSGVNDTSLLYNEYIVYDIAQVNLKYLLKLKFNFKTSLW
How it was run: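 Patients with solid tumours (part 1) got one IV dose of PARP inhibitor on day -7, then temozolomide 100 mg/m2/day x5 q28 days with the inhibitor, over 5 escalating dose levels. PBLs were sampled at baseline, end of infusion, 4-6 h and 24 h on days -7, 1 and 4 of cycle 1, plus day 8 at PID. PAR formation was quantified immunologically ex vivo. PID: maximal (≥50%) activity reduction at 24 h, with no gain over the preceding dose.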

[3] = Toxicity / dose limiting toxicity in phase I trial; assay type: in vivo, human; settings: for dose recommended for future studies: combination, x5 every 28 days
advanced solid tumors = assay: Tumour response by RECIST in phase I patients; assay type: in vivo, human; settings: AG014699 + TMZ
How it was run: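 Patients with advanced solid tumours received a daily 30 min IV infusion of test compound followed by oral temozolomide for 5 consecutive days, repeated every 28 days. Response was assessed by RECIST every 2 cycles, and patients completing 2 cycles were evaluable.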

metastatic melanoma = settings: phase II, AG014699 with TMZ, preliminary results; cited from earlier work
PARP [4] = settings: most efficacious dose of AG014699 combined with TMZ; cited from earlier work
PARP [5] = target: T1, PARP; assay: PARP activity immunoassay in paired tumour biopsies of melanoma patients; assay type: in vivo
How it was run: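 Chemonaive melanoma patients (part 2) received PARP inhibitor at PID with temozolomide escalated to at most 200 mg/m2; one extra level used 18 mg/m2 inhibitor plus 200 mg/m2 temozolomide. Paired biopsies were taken at baseline and after the first inhibitor dose (4, 5 or 24 h stated). PAR formation was quantified immunologically ex vivo. Activity was expressed as percentage of the same patient's pre-treatment biopsy.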

[6] = tested on: DNA strand breaks in PBLs; assay: Alkaline Comet assay for DNA strand breaks in PBLs of patients; assay type: in vivo, human
How it was run: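 Alkaline Comet assay (modified Olive method) on peripheral blood mononuclear cells, with slides stained with SYBR gold. Blood was sampled in cycle 1 before, 4 h and 24 h after temozolomide, following a daily 30 min IV infusion of test compound. For each sample, 50 cells from two slides were scored for % tail DNA and Olive tail moment, and means were taken. Readings were averaged by dose cohort (up to 6 patients).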

[7] = AG014447 concentration in tumour biopsy homogenates; assay type: in vivo, human; settings: samples taken 5 hours (24 hr in 3 patients) after administration
[8] = cited from earlier work

## CNCc1ccc(-c2[nH]c3cc(F)cc4c3c2CCNC4=O)cc1 [AG014699]
[1]; 1-18 mg/m^2, 30 minute IV infusion
  pharmacokinetic linearity: linear
[1]; CYP2D6 genotype *4,*4 vs wild type/heterozygous
  exposure (AUC0-24hr) in predicted extensive vs poor CYP2D6 metabolism: similar
[1]
  effect of TMZ on pharmacokinetics (interaction): no interaction
[1]; cohort 2, 699 dose 2 mg/m^2 (n=3), TMZ dose 100, day 1
  t^1/2 mean: 3.8 h
[1]; cohort 2, 699 dose 2 mg/m^2 (n=3), TMZ dose 100, day 4
  t^1/2 mean: 8.0 h
[1]; cohort 2, 699 dose 2 mg/m^2 (n=3), TMZ dose 100, day -7
  t^1/2 mean: 6.9 h
[1]; cohort 3, 699 dose 4 mg/m^2 (n=3), TMZ dose 100, day 1
  t^1/2 mean: 10.6 h
[1]; cohort 3, 699 dose 4 mg/m^2 (n=3), TMZ dose 100, day 4
  t^1/2 mean: 10.9 h
[1]; cohort 3, 699 dose 4 mg/m^2 (n=3), TMZ dose 100, day -7
  t^1/2 mean: 23.2 h
[1]; cohort 4, 699 dose 8 mg/m^2 (n=4), TMZ dose 100, day 1
  t^1/2 mean: 13.9 h
[1]; cohort 4, 699 dose 8 mg/m^2 (n=4), TMZ dose 100, day 4
  t^1/2 mean: 18.3 h
[1]; cohort 4, 699 dose 8 mg/m^2 (n=4), TMZ dose 100, day -7
  t^1/2 mean: 19.9 h
[1]; cohort 5-8, 699 dose 12 mg/m^2 (n=12), TMZ dose 100-200, day 1
  t^1/2 mean: 15.0 h
[1]; cohort 5-8, 699 dose 12 mg/m^2 (n=12), TMZ dose 100-200, day 4
  t^1/2 mean: 16.8 h
[1]; cohort 5-8, 699 dose 12 mg/m^2 (n=12), TMZ dose 100-200, day -7
  t^1/2 mean: 11.5 h
[1]; cohort 9, 699 dose 18 mg/m^2 (n=6), TMZ dose 200, day 1
  t^1/2 mean: 16.0 h
[1]; cohort 9, 699 dose 18 mg/m^2 (n=6), TMZ dose 200, day 4
  t^1/2 mean: 15.2 h
[1]; cohort 9, 699 dose 18 mg/m^2 (n=6), TMZ dose 200, day -7
  t^1/2 mean: 13.1 h
[1]; normalized for actual dose and for mg/m^2 dose (both cases)
  inter-subject variability of normalized AUC0-24h: 54%
SW620 tumours
  antitumour efficacy: cures were seen
PARP [2]; 12 mg/m^2/day, cycle 1 day 8, 72 hours after the last dose
  PBL PARP enzyme activity recovered, of baseline: ~50%
PARP [2]; all AG014699 dose levels, at the end of infusion
  PARP inhibition in PBLs: > 90%
PARP [2]; at PID 12 mg/m^2
  inhibition of PBL PARP activity: 74 -97%
PARP [2]; based on PBL (surrogate tissue) PARP inhibition, with TMZ 100 mg/m^2 daily x 5
  PARP-inhibitory dose (PID): 12 mg/m^2
PARP [2]; doses above 8 mg/m^2
  recovery of PBL PARP activity over 24 hours: no recovery was observed
PARP [2]; lower dose levels
  recovery of PBL PARP activity over 24 hours: recovery of enzyme activity over 24 hours
PARP [2]; part 1, 5 dose levels, TMZ 100 mg/m^2/day
  PARP-inhibitory dose (PID): 12 mg/m^2/day
[3]; AG014699 18 mg/m^2/day given with TMZ 200 mg/m^2/day
  dose limiting toxicity observed: Myelosuppression
[3]; Part 1 cohort 1, AG014699 1 mg/m^2 + TMZ 100 mg/m^2, 3 patients, 30 cycles
  DLTs and other grade 3/4 toxicity: None
[3]; Part 1 cohort 2, AG014699 2 mg/m^2 + TMZ 100 mg/m^2, 4 patients, 11 cycles
  DLTs and other grade 3/4 toxicity: None
[3]; Part 1 cohort 3, AG014699 4 mg/m^2 + TMZ 100 mg/m^2, 4 patients, 20 cycles
  DLTs and other grade 3/4 toxicity: None
[3]; Part 1 cohort 4, AG014699 8 mg/m^2 + TMZ 100 mg/m^2, 4 patients, 5 cycles
  DLTs and other grade 3/4 toxicity: None
[3]; Part 1 cohort 5, AG014699 12 mg/m^2 + TMZ 100 mg/m^2, 3 patients, 11 cycles
  DLTs and other grade 3/4 toxicity: None
[3]; Part 2 cohort 6, AG014699 12 mg/m^2 + TMZ 135 mg/m^2, 3 patients, 6 cycles
  DLTs and other grade 3/4 toxicity: None
[3]; Part 2 cohort 7, AG014699 12 mg/m^2 + TMZ 170 mg/m^2, 3 patients, 10 cycles
  DLTs and other grade 3/4 toxicity: None
[3]; Part 2 cohort 8, AG014699 12 mg/m^2 + TMZ 200 mg/m^2, 3 patients, 16 cycles
  DLTs and other grade 3/4 toxicity: None
[3]; combination with temozolomide
  Recommended dose: 12 mg/m^2
[3]
  dose recommended for future studies: 12 mg/m^2/day
[3]; part 2, PARP inhibitory dose of AG014699 with 200 mg/m^2 temozolomide
  DLT: without DLT
[3]; patients, no toxic deaths
  tolerability of the combination with temozolomide: well tolerated
[3]; patients, single agent
  toxicity attributable to AG014699 alone: No toxicity of any kind
Advanced solid tumors; no prior chemotherapy for melanoma
  tumour response in patients with metastatic melanoma: one documented complete and one partial response
Advanced solid tumors; previously treated with surgery and imatinib
  tumour response in a patient with a desmoid tumour: a further partial response
Metastatic melanoma
  partial response rate: 17%
  patients having stable disease for 6 months or more: 17%
PARP [4]
  xenograft PARP inhibition: 50%
PARP [5]; at 5 hours
  Mean tumor PARP inhibition: 92%
  tumor PARP inhibition, range: 46 - 97%
PARP [5]; part 2, all biopsies, 12 and 18 mg/m^2
  PARP inhibition in paired tumour biopsies: > 50%
[6]; Day 1, PARP inhibitory doses (12-18 mg/m^2) with TMZ, p=0.03
  mean increase in Comet tail size at 24 h vs 4 h: 3%
[6]; Day 1, lower doses (1-8 mg/m^2) with TMZ
  mean decrease in Comet tail size at 24 h vs 4 h: 8%
[6]; all patients treated at PID
  DNA single strand breaks (SSB): increases in DNA SSB
[6]; patients treated with AG014699 and TMZ
  DNA damage in PBLs (Comet analysis): evidence of DNA damage in all patients

## CNCc1ccc(-c2[nH]c3cc(F)cc4c3c2CCNC4=O)cc1 [AG014447]
[1]; listed as AG-014447
  effect of TMZ on pharmacokinetics (interaction): no evidence that TMZ has an effect
[1]; mean for the treated population
  mean terminal half-life (CV%): 9.5 (50.4) hours
[7]
  concentration in tumour biopsy homogenates, range: 5-110 ng/g tumour protein

## Cn1nnc2c(C(N)=O)ncn2c1=O [Temozolomide, reference compound]
[8]; TMZ 200 mg/m^2/day
  tolerability: well tolerated
[8]; TMZ 225 mg/m^2/day
  toxicity: significant myelosuppression
[3]; combination with AG014699
  Recommended dose: 200 mg/m2
[3]
  dose recommended for future studies: 200 mg/m^2/day
